From the M2OR odorant receptor database

molecular target: T1, OR2W3 (Homo sapiens) (UniProt Q7Z3T1); conditions: stereoisomer not certain
T1 sequence (whole entry): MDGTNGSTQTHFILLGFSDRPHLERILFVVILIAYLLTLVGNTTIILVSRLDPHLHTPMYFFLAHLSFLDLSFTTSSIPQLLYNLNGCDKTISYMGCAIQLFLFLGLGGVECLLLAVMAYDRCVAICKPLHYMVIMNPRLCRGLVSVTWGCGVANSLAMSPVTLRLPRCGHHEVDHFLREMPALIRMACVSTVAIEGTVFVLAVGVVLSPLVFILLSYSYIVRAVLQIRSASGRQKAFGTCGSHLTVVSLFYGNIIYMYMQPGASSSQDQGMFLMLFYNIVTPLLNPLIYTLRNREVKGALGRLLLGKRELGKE
Procedure, shortened: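 Transient luciferase assays in mammalian cell lines were common, though methods varied by source. The values come from published papers and their supplementary material, with extra details from the original authors when needed. Responsive refers to a measured signal the original authors judged statistically different from baseline, and non-responsive (inactive) to the remainder.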
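Note: active if original authors judged signal statistically different from baseline.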

Odorant receptor agonist call, inactive:
CCCCCCCCCCCCO, CCCCCCCCCCCC(=O)OC, CCCCCCCC(=O)OC, CCCCOCC(C)O (stereo unspecified), CCCCCCCCCCCCCCC(=O)O, Cc1ccc(C(C)C)cc1, C=C(C)C1CC=C(C)CC1 (stereo unspecified), CC(=O)O, CCCCCCCCCCCC(=O)OCC, CCCCCCCCCCCCCC(=O)OCC, CCC(C)CO (stereo unspecified), CCCCCCCCCCCCCCCCCC(=O)[O-].[H+], CCCCCCCCCC(=O)OC, CCCCC(=O)C(C)=O, CCCCCCCCCCCCCCCCCC(=O)OCC, CCCCCCCCCC(=O)OCC, CCC(=O)O, Cc1cnc(C)cn1, CCCCCCCCCCCCCC(=O)OC, CCCCCCCCCCCCCCCCCC(=O)OC, CCCCCCCCCCCCCCCC(=O)OC, CC1=CCC2CC1C2(C)C (stereo unspecified), CCCC(=O)CC, CCCCCCCCCCCC(=O)O, O=c1ccc2ccccc2o1, CCC(O)CC, CC(C)=CCCC(C)=CCCC(C)=CCO, CCCCCCCCCCCCCCCC(=O)OCC, CCCO, CCCCCCCCCCCCCCCC(=O)[O-].[H+], Cc1cccc(C)c1C, C=C1CCC2CC1C2(C)C (stereo unspecified), CC(C)=CCCC(C)=CCO, CC(O)C(=O)[O-].[H+] (stereo unspecified), CCCCCCCC(=O)OCC, COc1ccc2[nH]cc(CCNC(C)=O)c2c1
